The text below walks through data of ChEMBL document CHEMBL4038333, “Nonacidic Farnesoid X Receptor Modulators” (J Med Chem, 2017).

Calls of active or inactive are those of the source. The calls are words filed in the database; no cut-off is given here.

Series [1] has as its target T1, Bile acid receptor (Homo sapiens, UniProt Q96RI1).
T1 sequence (Q96RI1 whole entry): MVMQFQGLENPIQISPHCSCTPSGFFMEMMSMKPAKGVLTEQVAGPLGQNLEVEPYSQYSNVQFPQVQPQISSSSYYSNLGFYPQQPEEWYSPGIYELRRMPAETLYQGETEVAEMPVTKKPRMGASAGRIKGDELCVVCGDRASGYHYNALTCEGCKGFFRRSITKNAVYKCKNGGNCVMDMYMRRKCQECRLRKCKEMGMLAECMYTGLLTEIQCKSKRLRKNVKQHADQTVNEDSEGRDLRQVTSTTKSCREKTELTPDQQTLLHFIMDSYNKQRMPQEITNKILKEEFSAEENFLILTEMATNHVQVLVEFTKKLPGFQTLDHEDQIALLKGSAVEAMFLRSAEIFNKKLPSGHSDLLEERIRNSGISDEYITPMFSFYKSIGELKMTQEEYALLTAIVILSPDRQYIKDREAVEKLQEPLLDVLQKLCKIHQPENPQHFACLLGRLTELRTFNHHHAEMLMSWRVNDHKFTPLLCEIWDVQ
Kind of series: Transactivation of human FXR expressed in human HeLa cells co-expressing BSEP after 24 hrs by dual-glo luciferase reporter gene assay. The format is cell-based. To be noted: read-out: EC50. The procedure, abridged: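 Full-length reporter system with constitutive expression of hFXR and hRXR. A constitutive Renilla luciferase served for normalization and as a toxicity control. Maximum relative activation was expressed against a reference FXR agonist at 3 µM, set as 100%.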

Series [2] addresses T1, Bile acid receptor. Kind of series: Binding affinity to FXR (unknown origin) ligand binding domain by ITC assay.
Series [3] can be described thus: Lipophilicity, logD of compound at pH 7.4 by LC-MS analysis. Type of series: physicochemical. The settings on record: buffer, read-out: logD.
Series [4] has as its target Retinoic acid receptor RXR-beta (Homo sapiens) (UniProt P28702). Kind of series: Transactivation of GAL4-tagged human RXRbeta isoform 1 ligand binding domain (294 to 533 residues) expressed in HEK293T cells at 1 uM after 12 to 14 hrs by dual-glo luciferase reporter gene assay. To be noted: HEK-293T. Type of series: cell-based. The gist of the method:
(§1)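 Run as a selectivity screen against each listed receptor (14 nuclear receptors plus TGR5), in both agonist and antagonist modes. Test concentration was 1 µM, with n = 3.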

Series [5] deals with Retinoic acid receptor RXR-alpha (Homo sapiens) (UniProt P19793). Kind of series: Transactivation of GAL4-tagged human RXRalpha ligand binding domain (225 to 462 residues) expressed in HEK293T cells at 1 uM after 12 to 14 hrs by dual-glo luciferase reporter gene assay. The format is cell-based. The settings on record: HEK-293T. The procedure, abridged: as §1
In series [6] the target is Oxysterols receptor LXR-alpha (Homo sapiens) (UniProt Q13133). Kind of series: Transactivation of GAL4-tagged human LXRalpha ligand binding domain expressed in HEK293T cells at 1 uM after 12 to 14 hrs by dual-glo luciferase reporter gene assay. Type of series: cell-based. The settings on record: HEK-293T. The procedure, abridged:
as §1

Series [7] concerns the target Peroxisome proliferator-activated receptor alpha (Homo sapiens) (UniProt Q07869). Briefly: Transactivation of GAL4-tagged human PPARalpha ligand binding domain expressed in HEK293T cells at 1 uM after 12 to 14 hrs by dual-glo luciferase reporter gene assay. Type of series: cell-based. To be noted: HEK-293T. The gist of the method: as §1
Series [8] concerns the target G-protein coupled bile acid receptor 1 (Homo sapiens) (UniProt Q8TDU6). Briefly: Antagonist activity at TGR5 (unknown origin) expressed in HEK293T cells at 1 uM after 12 to 14 hrs by dual-glo luciferase reporter gene assay. The format is cell-based. The procedure, abridged: as §1
For series [9], the target named is Nuclear receptor subfamily 1 group I member 3 (Homo sapiens, UniProt Q14994). Briefly: Antagonist activity at GAL4-tagged human CAR isoform 6 ligand binding domain (48 to 324 residues) expressed in HEK293T cells at 1 uM after 12 to 14 hrs by dual-glo luciferase reporter gene assay. Type of series: cell-based. The settings on record: hek-293t. The gist of the method: as §1

Series [10] deals with Retinoic acid receptor gamma (Homo sapiens) (UniProt P13631). Briefly: Antagonist activity at GAL4-tagged human RARgamma isoform 1 ligand binding domain (179 to 454 residues) expressed in HEK293T cells at 1 uM after 12 to 14 hrs by dual-glo luciferase reporter gene assay. Type of series: cell-based. To be noted: HEK-293T. The gist of the method:
as §1

Series [11] addresses Retinoic acid receptor RXR-beta (Homo sapiens) (UniProt P28702). Kind of series: Antagonist activity at GAL4-tagged human RXRbeta isoform 1 ligand binding domain (294 to 533 residues) expressed in HEK293T cells at 1 uM after 12 to 14 hrs by dual-glo luciferase reporter gene assay. The format is cell-based. The settings on record: HEK-293T. The procedure, abridged:
as §1

In series [12] the target is Retinoic acid receptor RXR-alpha (Homo sapiens) (UniProt P19793). Briefly: Antagonist activity at GAL4-tagged human RXRalpha ligand binding domain (225 to 462 residues) expressed in HEK293T cells at 1 uM after 12 to 14 hrs by dual-glo luciferase reporter gene assay. The format is cell-based. To be noted: HEK-293T. The gist of the method: as §1
The target of series [13] is Peroxisome proliferator-activated receptor delta (Homo sapiens) (UniProt Q03181). Briefly: Antagonist activity at GAL4-tagged human PPARdelta ligand binding domain expressed in HEK293T cells at 1 uM after 12 to 14 hrs by dual-glo luciferase reporter gene assay. The format is cell-based. To be noted: HEK-293T. The procedure, abridged: as §1
Series [14] addresses Peroxisome proliferator-activated receptor alpha (Homo sapiens) (UniProt Q07869). Briefly: Antagonist activity at GAL4-tagged human PPARalpha ligand binding domain expressed in HEK293T cells at 1 uM after 12 to 14 hrs by dual-glo luciferase reporter gene assay. Type of series: cell-based. To be noted: HEK-293T. The gist of the method: as §1
Series [15] has as its system HeLa. Kind of series: Selectivity ratio for human FXR expressed in human HeLa cells co-expressing BSEP over GAL4-tagged human CAR isoform 6 ligand binding domain (48 to 324 residues) expressed in HEK293T cells. The format is cell-based.
Series [16] concerns HeLa. Briefly: Selectivity ratio for human FXR expressed in human HeLa cells co-expressing BSEP over GAL4-tagged human PXR isoform 1 ligand binding domain (138 to 434 residues) expressed in HEK293T cells. Type of series: cell-based.
In series [17] the test system is HeLa. Briefly: Selectivity ratio for human FXR expressed in human HeLa cells co-expressing BSEP over GAL4-tagged human RARalpha1 ligand binding domain (177 to 462 residues) expressed in HEK293T cells. Type of series: cell-based.
Series [18] has as its system HeLa. Briefly: Selectivity ratio for human FXR expressed in human HeLa cells co-expressing BSEP over GAL4-tagged human RXRgamma ligand binding domain (229 to 463 residues) expressed in HEK293T cells. Type of series: cell-based.
The subject of series [19] is HeLa. Briefly: Selectivity ratio for human FXR expressed in human HeLa cells co-expressing BSEP over GAL4-tagged human RXRbeta isoform 1 ligand binding domain (294 to 533 residues) expressed in HEK293T cells. Type of series: cell-based.
The test system of series [20] is HeLa. Briefly: Selectivity ratio for human FXR expressed in human HeLa cells co-expressing BSEP over GAL4-tagged human LXRbeta ligand binding domain expressed in HEK293T cells. The format is cell-based.
Series [21] has as its system HeLa. Kind of series: Selectivity ratio for human FXR expressed in human HeLa cells co-expressing BSEP over GAL4-tagged human LXRalpha ligand binding domain expressed in HEK293T cells. Type of series: cell-based.
Series [22] relates to HeLa. Briefly: Selectivity ratio for human FXR expressed in human HeLa cells co-expressing BSEP over GAL4-tagged human PPARalpha ligand binding domain expressed in HEK293T cells. The format is cell-based.
The target of series [23] is T2, Bile acid receptor (Homo sapiens) (UniProt Q96RI1).
T2 sequence (whole entry): T1 sequence (Q96RI1 whole entry)
Kind of series: Modulation of FXR in human HepG2 cells assessed as induction of PPARalpha mRNA expression at 10 nM by qRT-PCR analysis. Type of series: cell-based. The gist of the method: (§2)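 HepG2 hepatocarcinoma cells were incubated with the compound at 10 nM. FXR target-gene mRNA was quantified by qRT-PCR (n = 3), with significance at p < 0.05, 0.01 and 0.001.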

Series [24] has as its target T2, Bile acid receptor (Homo sapiens). Briefly: Modulation of FXR in human HepG2 cells assessed as suppression of SREBP1c mRNA expression at 10 nM by qRT-PCR analysis. Type of series: cell-based. The procedure, abridged: as §2

Sequence of Retinoic acid receptor RXR-alpha (Homo sapiens) (P19793 whole entry, the tested form may be a part): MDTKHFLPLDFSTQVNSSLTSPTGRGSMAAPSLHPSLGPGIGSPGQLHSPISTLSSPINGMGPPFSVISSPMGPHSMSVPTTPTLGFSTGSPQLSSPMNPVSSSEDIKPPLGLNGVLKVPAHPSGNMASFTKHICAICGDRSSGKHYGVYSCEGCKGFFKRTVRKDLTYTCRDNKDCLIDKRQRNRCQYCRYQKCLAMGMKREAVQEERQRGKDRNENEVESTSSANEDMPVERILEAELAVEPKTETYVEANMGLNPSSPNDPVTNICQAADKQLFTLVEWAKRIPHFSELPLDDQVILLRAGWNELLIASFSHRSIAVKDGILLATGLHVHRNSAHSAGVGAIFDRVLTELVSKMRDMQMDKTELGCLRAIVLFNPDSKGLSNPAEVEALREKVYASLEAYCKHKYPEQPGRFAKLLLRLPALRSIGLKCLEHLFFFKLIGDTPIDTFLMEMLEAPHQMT
Sequence of Retinoic acid receptor RXR-beta (Homo sapiens) (P28702 whole entry, the tested form may be a part, canonical isoform): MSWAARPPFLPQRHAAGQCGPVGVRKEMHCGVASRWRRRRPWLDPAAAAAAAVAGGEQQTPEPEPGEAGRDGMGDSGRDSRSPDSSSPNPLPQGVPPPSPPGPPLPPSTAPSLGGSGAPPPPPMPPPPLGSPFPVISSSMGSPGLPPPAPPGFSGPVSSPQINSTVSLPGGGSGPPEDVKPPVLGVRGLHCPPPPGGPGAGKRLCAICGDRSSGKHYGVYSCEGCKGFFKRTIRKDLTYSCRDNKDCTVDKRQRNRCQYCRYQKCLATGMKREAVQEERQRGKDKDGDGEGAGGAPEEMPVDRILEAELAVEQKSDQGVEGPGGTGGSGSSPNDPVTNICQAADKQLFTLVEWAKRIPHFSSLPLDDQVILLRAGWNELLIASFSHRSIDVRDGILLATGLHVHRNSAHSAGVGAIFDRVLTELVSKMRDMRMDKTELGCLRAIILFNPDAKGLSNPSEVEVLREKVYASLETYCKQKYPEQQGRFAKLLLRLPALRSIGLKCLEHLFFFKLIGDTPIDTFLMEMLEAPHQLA
Sequence of Peroxisome proliferator-activated receptor alpha (Homo sapiens) (Q07869 whole entry, the tested form may be a part, canonical isoform): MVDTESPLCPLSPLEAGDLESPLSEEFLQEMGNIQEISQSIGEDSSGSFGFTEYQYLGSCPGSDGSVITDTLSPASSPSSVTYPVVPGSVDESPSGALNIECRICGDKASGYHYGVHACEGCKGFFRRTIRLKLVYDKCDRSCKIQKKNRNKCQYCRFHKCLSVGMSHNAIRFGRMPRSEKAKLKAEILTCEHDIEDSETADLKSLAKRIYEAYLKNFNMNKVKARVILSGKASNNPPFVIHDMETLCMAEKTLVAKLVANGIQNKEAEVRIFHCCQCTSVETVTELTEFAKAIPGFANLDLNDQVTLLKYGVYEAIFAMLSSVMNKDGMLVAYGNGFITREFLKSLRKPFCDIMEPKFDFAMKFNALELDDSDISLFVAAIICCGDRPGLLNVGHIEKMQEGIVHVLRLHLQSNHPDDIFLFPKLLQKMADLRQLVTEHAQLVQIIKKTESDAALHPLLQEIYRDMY
Sequence of G-protein coupled bile acid receptor 1 (Homo sapiens) (Q8TDU6 whole entry, the tested form may be a part, canonical isoform): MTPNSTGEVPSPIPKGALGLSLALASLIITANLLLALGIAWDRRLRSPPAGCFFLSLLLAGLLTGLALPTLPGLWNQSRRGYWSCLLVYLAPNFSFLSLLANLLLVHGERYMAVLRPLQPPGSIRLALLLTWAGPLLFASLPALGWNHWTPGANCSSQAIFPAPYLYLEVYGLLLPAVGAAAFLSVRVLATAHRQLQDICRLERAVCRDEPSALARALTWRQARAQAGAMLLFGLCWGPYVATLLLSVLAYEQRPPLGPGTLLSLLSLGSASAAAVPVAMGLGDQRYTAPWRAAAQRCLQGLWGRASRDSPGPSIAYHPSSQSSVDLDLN
Sequence of Nuclear receptor subfamily 1 group I member 3 (Q14994 whole entry, the tested form may be a part, canonical isoform): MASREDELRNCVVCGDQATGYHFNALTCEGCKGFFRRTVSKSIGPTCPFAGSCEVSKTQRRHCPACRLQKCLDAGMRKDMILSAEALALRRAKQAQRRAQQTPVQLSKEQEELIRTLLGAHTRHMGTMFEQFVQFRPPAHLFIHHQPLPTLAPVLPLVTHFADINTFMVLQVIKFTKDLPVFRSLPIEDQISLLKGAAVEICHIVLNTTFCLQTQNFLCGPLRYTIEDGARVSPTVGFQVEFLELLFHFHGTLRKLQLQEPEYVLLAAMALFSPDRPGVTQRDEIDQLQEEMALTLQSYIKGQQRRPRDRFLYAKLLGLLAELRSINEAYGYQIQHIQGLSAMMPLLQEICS
Sequence of Retinoic acid receptor gamma (Homo sapiens) (P13631 whole entry, the tested form may be a part, canonical isoform): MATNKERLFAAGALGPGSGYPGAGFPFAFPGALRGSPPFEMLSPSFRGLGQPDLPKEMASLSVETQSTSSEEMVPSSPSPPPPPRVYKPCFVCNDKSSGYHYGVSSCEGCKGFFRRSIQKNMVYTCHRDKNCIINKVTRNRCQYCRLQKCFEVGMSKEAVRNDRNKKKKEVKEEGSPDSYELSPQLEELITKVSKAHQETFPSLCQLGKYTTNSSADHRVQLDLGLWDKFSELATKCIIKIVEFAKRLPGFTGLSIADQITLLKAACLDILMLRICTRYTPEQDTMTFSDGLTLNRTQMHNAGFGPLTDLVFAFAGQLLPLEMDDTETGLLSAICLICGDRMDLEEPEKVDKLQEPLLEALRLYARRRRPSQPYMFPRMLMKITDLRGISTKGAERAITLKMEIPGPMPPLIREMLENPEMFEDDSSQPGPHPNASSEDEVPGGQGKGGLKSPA
Sequence of Peroxisome proliferator-activated receptor delta (Homo sapiens) (Q03181 whole entry, the tested form may be a part): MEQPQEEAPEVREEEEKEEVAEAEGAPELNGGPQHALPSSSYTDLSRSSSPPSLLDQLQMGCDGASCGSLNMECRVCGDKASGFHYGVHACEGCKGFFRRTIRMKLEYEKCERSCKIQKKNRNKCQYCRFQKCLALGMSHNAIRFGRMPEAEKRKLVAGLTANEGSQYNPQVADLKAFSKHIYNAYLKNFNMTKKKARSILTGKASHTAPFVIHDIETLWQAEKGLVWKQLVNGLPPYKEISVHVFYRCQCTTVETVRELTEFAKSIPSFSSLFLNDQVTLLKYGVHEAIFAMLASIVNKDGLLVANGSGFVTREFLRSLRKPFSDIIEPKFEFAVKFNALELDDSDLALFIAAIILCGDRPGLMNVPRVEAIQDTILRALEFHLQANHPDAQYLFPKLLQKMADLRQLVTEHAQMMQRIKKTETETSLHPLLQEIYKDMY
Sequence of Oxysterols receptor LXR-alpha (Homo sapiens) (Q13133 whole entry, the tested form may be a part): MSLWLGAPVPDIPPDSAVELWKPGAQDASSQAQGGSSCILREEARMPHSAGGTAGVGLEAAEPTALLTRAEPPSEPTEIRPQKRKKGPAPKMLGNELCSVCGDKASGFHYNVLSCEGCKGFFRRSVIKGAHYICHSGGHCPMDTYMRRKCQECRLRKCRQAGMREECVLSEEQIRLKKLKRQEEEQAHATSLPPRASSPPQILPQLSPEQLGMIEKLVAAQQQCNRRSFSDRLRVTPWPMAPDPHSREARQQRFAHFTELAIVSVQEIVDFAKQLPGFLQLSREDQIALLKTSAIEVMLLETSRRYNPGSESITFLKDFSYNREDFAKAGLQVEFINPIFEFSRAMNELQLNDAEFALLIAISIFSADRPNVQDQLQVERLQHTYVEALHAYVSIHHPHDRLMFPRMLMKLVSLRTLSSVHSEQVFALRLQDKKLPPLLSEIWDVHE

Take `COc1ccc(CNc2c(-c3cc(Cl)ccn3)nc3ccc(Cl)cn23)cc1`: at Bile acid receptor [1], the EC50 was 0.3 nM. This compound had a Kd on Bile acid receptor [2] of 37 nM. In addition, the log distribution coefficient (logD) in [3] was 1.69. The outcome in [4], in [5], in [6] and in series [7] was inactive. For the same compound, the inhibition result in [8], in series [10], in series [11], in series [12], in series [13] and in [14] was “inactive” each time. For the same compound, the “inhibition (INH)” value in [9] is “Not Active”. In addition, the Selectivity ratio with HeLa [15], with HeLa [16], in the series on HeLa [17], in the series with HeLa [18], with HeLa [19] and in the series on HeLa [20] was 3000 each time. Moreover, the Selectivity ratio in the series with HeLa [21] and in the series with HeLa [22] was 3000 throughout. In addition, the result in [23] and in series [24] was Active.
